# Screens (PubChem)
# T cruzi inh – T. cruzi replication inhibition | T. cruzi beta-gal in NIH3T3, luminescence, 90 h | inhibition, % (test concentration not listed) | actives 1.4% (n = 300,000);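 active means mean inhibition across valid replicates above about 55%, limit read from the data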;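 further: signal also drops with host cell toxicity which is not excluded here; 0% = plate median of DMSO wells and 100% = zero luminescence signal; higher percent means less beta-gal luminescence so fewer parasites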
#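 compound dosing = single 50 nL compound addition per well in DMSO | material = NIH/3T3 host cells with β-galactosidase reporter T. cruzi | input = 5,000 host fibroblasts per well | timing = ≥90 h infection period, 3 h prior cell attachment | read-out basis = percent inhibition of parasite-derived β-gal signal | detection = GalScreen β-gal luminescence, detergent lysis, 60 min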
# hiPSC survival – enhancers of human iPSC single-cell survival; hiPSC single-cell survival, ATPlite luminescence; 100% = ROCK inhibitor wells, 0% = DMSO; survival enhancement, % at 20 µM; actives 0.044% (n = 360,000); AID 602274; in the data active means survival enhancement above about 18%;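 further: cells exposed to compounds for 16 hours before the ATP read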
# beta cell repl – induces beta-cell replication in MIN6 cells; MIN6 cells proliferation, ATPlite luminescence, 48 h; cells starved in 0.2% serum; 100% = growth in 10% serum; proliferation, % at 10 µM; actives 0.29% (n = 330,000);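 active means compounds whose signal lies at least 3.5 SD above the mean of all wells on their plate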;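 further: 0% = DMSO-treated cells in low-serum medium and 100% = 10% serum control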
# Rev-erbA mod – Rev-erb alpha (human) modulation; P20393; Rev-erbα–FITC-DNA binding, fluorescence polarization, 90 min; activity, % at 10 µM; actives 0.79% (n = 370,000);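 active means activity above about 14%, limit read from the data; passing the limit was not always enough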;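 further: 0% = DMSO wells with 35 nM protein and 100% = DMSO wells with 750 nM protein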
# Target sequence (P20393 whole entry, looked up): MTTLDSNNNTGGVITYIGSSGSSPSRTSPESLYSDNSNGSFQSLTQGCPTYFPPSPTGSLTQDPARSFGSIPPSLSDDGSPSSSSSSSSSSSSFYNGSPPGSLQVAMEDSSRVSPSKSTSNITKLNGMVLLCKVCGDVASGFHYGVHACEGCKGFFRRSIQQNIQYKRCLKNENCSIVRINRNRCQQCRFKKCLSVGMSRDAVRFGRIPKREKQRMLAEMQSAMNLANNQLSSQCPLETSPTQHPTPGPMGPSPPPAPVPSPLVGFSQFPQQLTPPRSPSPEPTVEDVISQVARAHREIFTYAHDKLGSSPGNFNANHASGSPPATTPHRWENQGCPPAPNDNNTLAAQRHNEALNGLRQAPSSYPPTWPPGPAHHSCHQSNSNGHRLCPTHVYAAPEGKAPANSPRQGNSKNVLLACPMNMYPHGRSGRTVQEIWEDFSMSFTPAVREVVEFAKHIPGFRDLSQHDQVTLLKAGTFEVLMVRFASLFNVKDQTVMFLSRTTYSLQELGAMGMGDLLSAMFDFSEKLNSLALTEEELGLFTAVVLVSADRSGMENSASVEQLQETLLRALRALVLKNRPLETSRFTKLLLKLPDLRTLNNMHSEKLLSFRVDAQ
# PG9 Ab binder – small molecules binding HIV-1 gp120 antibody PG9; TR-FRET gp120-PG9 antibody binding; inhibition, % at 6.7 µM; actives 0.43% (n = 360,000); AID 624416; in the data active means inhibition above about 8.5%
# TAG inh – inhibitors of triacylglycerol accumulation. H9c2 cells, Nile Red lipid (TAG) fluorescence; cells loaded with 200 µM oleic acid. inhibition, % at 12.5 µM. actives 0.66% (n = 230,000);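 active means pattern-corrected inhibition of lipid staining of at least 50% with the nuclear-stain viability signal not falling by more than 50%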;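 further: 0% = DMSO wells and 100% = triacsin C control wells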
# * = called active by the depositor; x = no result shown. Sampled rows, rich in hits. Any-hit rate of the full collection: about 2.9%.
SMILES,T cruzi inh,hiPSC survival,beta cell repl,Rev-erbA mod,PG9 Ab binder,TAG inh
C(=N\Nc1nc2ccccc2[nH]1)/c1cccc2cccnc12,31,-1,-4,5,-8,67*
CC(C)N=C(NS(=O)(=O)c1ccccc1)C(Cl)(Cl)Cl,13,-2,-7,3,-1,52*
Clc1ccc(-c2nc3ncccn3c2Nc2ccc3c(c2)OCCO3)cc1,20,-3,-4,-2,0,5
CCN1CCCc2cc(CN(CCN3CCOCC3)C(=S)Nc3ccc(OC)c(Cl)c3)ccc21,59*,-1,-3,17,0,-9
O=C(CCCCCn1c(=S)[nH]c2ccc(Br)cc2c1=O)NCC1CCCO1 (centres undefined),-6,1,-2,3,6,x
CCOc1cccc(/C=C/c2ccc3cccc(O)c3n2)c1OC,84*,0,-6,-1,-3,x
O=C(O)c1ccc(N/N=C/c2ccc(-c3cccc(Cl)c3)o2)cc1,-38,0,-3,-7,-3,84*
O=C(Nc1cccc(Cl)c1)Nc1csc([N+](=O)[O-])c1,64*,0,-4,-5,-2,-31
O=C(/C=C/c1ccncc1)c1cc(Cl)ccc1O,66*,0,-5,-5,-1,x
O=C(O)c1ccc(N/N=C/c2ccc(-c3cc(Cl)ccc3Cl)o2)cc1,-16,0,-5,2,0,19
COc1cc(O)c2c(=O)c3c(O[C@H]4O[C@@H](CO)[C@H](O)[C@@H](O)[C@@H]4O)ccc(O)c3oc2c1,x,-1,-3,0,-2,9
FC(F)(F)c1cccc(NC(=S)NNC(=S)Nc2cccc(C(F)(F)F)c2)c1,55*,x,-6,x,x,x
Cc1ccc2nc(-c3ccncc3)c(NC3CCCCC3)n2c1,60*,1,-1,-2,0,-12
COc1ccc2oc(C(=O)NC(C)c3ccccn3)c(C)c2c1 (centres undefined),x,-3,0,-8,-3,-16
CCCn1ncc(CN2CCCC(C(=O)c3cccc(OC(C)C)c3)C2)c1C (centres undefined),55*,-1,-4,8,0,5
O=C1CCN(Cc2ccccc2)CCN1[C@H](CO)c1ccccc1,0,6,-1,-5,-1,-4
N#CC1=C(N)OC2=C(C(=O)CC(c3ccccc3)C2)C1c1cccnc1 (centres undefined),55*,1,-2,-3,-2,x
CCOC(=O)CC(NC(=O)CCc1c(C)nc2ncnn2c1C)c1ccc(C)cc1 (centres undefined),-5,-3,3,-2,1,-9
Cc1ccc(S(=O)(=O)N[C@H](C(=O)OCC(=O)NC(=O)NCc2ccco2)C(C)C)cc1,x,24*,1,6,-2,0
CCN(Cc1ccncc1)C(=S)Nc1c(C)cccc1C,-20,0,0,-1,1,x
CC(Oc1cc2oc(=O)c3c(c2cc1Cl)CCC3)C(=O)NCc1cccnc1 (centres undefined),-1,0,1,3,-1,x
Cc1sc2ncnc(SCC(=O)c3ccc(O)cc3O)c2c1C,-9,-1,1,11,0,-30
O=Nc1c(-c2c(O)[nH]c3cc(Br)ccc23)[nH]c2ccccc12,3,-4,-8,-13,-2,84*
CCN(CC)CCNC(=O)c1ccc(NC(=O)/C=C/c2cc(OC)c(OC)c(OC)c2)cc1,-6,-1,-4,-2,-1,x
COc1ccc2oc(C(=O)C3CC3)c(N)c2c1,2,-2,1,1,-1,11
SMILES,T cruzi inh,hiPSC survival,beta cell repl,Rev-erbA mod,PG9 Ab binder,TAG inh
COc1ccc(Cn2cc(CN3[C@H](Cc4ccccc4)COc4cc(Br)ccc4S3(=O)=O)nn2)cc1,x,x,x,0,x,x
O=C1c2cccc3cc([N+](=O)[O-])cc(c23)C(=O)N1c1ccccc1O,58*,-2,-3,-2,2,8
CC1(C(=O)NS(=O)(=O)c2ccc(C#N)cc2)CCN1C(=O)Cc1ccc(Cl)cc1Cl (centres undefined),x,2,x,3,0,8
Cc1cc(C)c(C#N)c(SCc2ccccc2[N+](=O)[O-])n1,-7,0,0,7,-2,-5
COc1cc(-c2nc3ccccn3c2NCc2ccccc2)ccc1SC1CCCCC1,61*,0,-8,x,x,x
Cc1ccc(N(C(=O)CCC(=O)Nc2ccccn2)C(C(=O)NC(C)C)c2ccc(F)cc2)cc1 (centres undefined),-20,0,0,7,-1,x
O=C(Nc1ccc(Cl)cn1)c1cccnc1,-9,0,0,-1,-1,22
CCCc1ccc(-c2cc(C(=O)N/N=C/c3ccc([N+](=O)[O-])o3)c3ccccc3n2)cc1,61*,-6,-3,0,-1,23
Cc1cccc2cc(-c3nc4c(C)cccn4c3NCc3ccco3)c(=O)[nH]c12,4,-2,4,0,-4,-15
COC1CCN(Cc2c(C(=O)N3CCN(C4CCCCC4)CC3)nc3ccccn23)CC1,59*,1,-2,x,x,7
CCCC(=O)Nc1nc(-c2ccc3c(c2)CCN3S(C)(=O)=O)cs1,2,-1,-1,-4,1,x
CSCCC(=O)Nc1cc(S(=O)(=O)N2CCOCC2)ccc1N1CCN(C)CC1,65*,1,-2,2,1,-3
Cc1ccc(S(=O)(=O)NCCn2cnc([N+](=O)[O-])n2)cc1,60*,2,-3,-2,4,x
CCOC(=O)C(C(=O)OCC)c1cc(Br)c2noc3c2c1C(=O)c1ccccc1-3,65*,1,-7,11,1,x
O=C(N/N=C/c1ccc([N+](=O)[O-])o1)C(O)c1ccccc1 (centres undefined),76*,-1,-1,-5,0,-3
C=CCOc1ccccc1CN1CCCC(CCC(=O)N(C)CCc2ccccn2)C1 (centres undefined),56*,0,-2,1,1,13
COCc1c(C(C)C)nc(C(C)C)c(/C=C/[C@@H](O)C[C@@H](O)CC(=O)O)c1-c1ccc(F)cc1,65*,x,x,x,x,x
CCCCNC(=O)C1(C)CCN1C(=O)c1ccncc1 (centres undefined),x,-2,x,2,0,-2
CCOc1ccccc1OCCOCCN1CCN(Cc2ccccc2)CC1,61*,1,2,0,1,x
COc1ccccc1N1CC(C(=O)NCC2COc3ccccc3O2)CC1=O (centres undefined),x,2,2,-3,3,-4
